According to ChEMBL document CHEMBL2010776, “Synthesis and structure elucidation of novel fused 1,2,4-triazine derivatives as potent inhibitors targeting CYP1A1 activity” (Bioorg Med Chem, 2012):

Key:
CYP1A1 = target: T1, CYP1A1 (Rattus norvegicus, UniProt P00185); experiment: Inhibition of CYP1A1 activity in rat liver microsomes using benzo[alpha]pyrene as substrate at 100 nmol after 10 mins by fluorescence analysis; parameters: species or system Microsome; settings: probe benzo[alpha]pyrene
T1 sequence (P00185 whole entry): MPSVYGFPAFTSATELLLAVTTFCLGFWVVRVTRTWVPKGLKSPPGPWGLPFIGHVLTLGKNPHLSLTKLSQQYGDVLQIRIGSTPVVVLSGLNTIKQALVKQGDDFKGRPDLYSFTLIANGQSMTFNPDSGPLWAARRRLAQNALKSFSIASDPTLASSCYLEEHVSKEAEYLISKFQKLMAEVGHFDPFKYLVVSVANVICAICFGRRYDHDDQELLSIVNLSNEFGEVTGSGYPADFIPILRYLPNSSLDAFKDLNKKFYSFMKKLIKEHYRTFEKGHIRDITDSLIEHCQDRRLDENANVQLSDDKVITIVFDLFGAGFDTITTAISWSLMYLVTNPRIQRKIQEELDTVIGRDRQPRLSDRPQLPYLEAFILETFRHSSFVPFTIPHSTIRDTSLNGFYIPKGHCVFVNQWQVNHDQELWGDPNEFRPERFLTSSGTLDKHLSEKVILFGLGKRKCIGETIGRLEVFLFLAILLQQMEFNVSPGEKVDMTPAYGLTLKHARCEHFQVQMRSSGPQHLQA
In short: (§1)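 AHH assay, 1 mL mix: 50 mM Tris–HCl pH 7.4, […], 100 nmol test compound, 0.1 mL microsomal protein (10 mg/mL) from PAH-induced rat liver (105,000 g pellet, resuspended in 0.1 M K phosphate pH 7.4). Started with 100 nmol benzo[a]pyrene, 37 °C 10 min, acetone stop; 3-OH-BaP hexane-extracted, fluorescence ex 396/em 522 nm; percent change in activity.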

Cytochrome P450 1A1 = target: T2, Cytochrome P450 1A1 (Rattus norvegicus, UniProt P00185); experiment: Inhibition of CYP1A1 activity in rat liver microsomes using benzo[alpha]pyrene as substrate after 10 mins by fluorescence analysis; parameters: species or system Microsome; in short: as §1
T2 sequence (P00185 whole entry): T1 sequence (P00185 whole entry)

Mus musculus [1] = experiment: Acute toxicity in mouse assessed as tolerability up to 350 mg/kg, po; type: organism-based; parameters: dose 350 mg/kg, route oral; settings: in vivo
Mus musculus [2] = experiment: Acute toxicity in mouse assessed as tolerability up to 150 mg/kg, ip; type: organism-based; parameters: dose 150 mg/kg, route intraperitoneal; settings: in vivo
In short: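 Mice in groups of six; compound suspended in corn oil and given intraperitoneally at 1, 5, 10, 50 or 150 mg/kg; vehicle-only control group. Body weight recorded before dosing and on days 7 and 14 (termination).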

[3] = Toxicity in po dosed mouse; type: organism-based; settings: in vivo

inhibition at 10 min (CYP1A1) [%]	IC50 (Cytochrome P450 1A1) [nM]	Compound	Activity (Mus musculus [1])	Activity (Mus musculus [2])	LD50 [3] [mg/kg]
48.2	10.4	COc1ccc(CC2=NN3C(=NN(C(C)=O)C3(C)c3ccc(C)cc3)N(N(C(C)=O)C(C)=O)C2=O)cc1 (stereo unspecified)			
59.8	8.36	COc1ccc(CC2=NN3C(=NN(C(C)=O)C3(C)c3ccccc3)N(NC(C)=O)C2=O)cc1 (stereo unspecified)			
51.5	9.71	COc1ccc(C2N(C(C)=O)N=C3N2N=C(Cc2ccccc2)C(=O)N3N(C(C)=O)C(C)=O)cc1 (stereo unspecified)			
75.6	6.62	CC(=O)NN1C(=O)C(Cc2ccccc2)=NN2C1=NN(C(C)=O)C2(C)c1ccc(C)cc1 (stereo unspecified)			
57.6	86.7	COc1ccc(CC2=NN3C(=NN(C(C)=O)C3c3ccccc3)N(N(C(C)=O)C(C)=O)C2=O)cc1 (stereo unspecified)			

Continued, compound first:

Compound	inhibition at 10 min (CYP1A1) [%]	IC50 (Cytochrome P450 1A1) [nM]	Activity (Mus musculus [1])	Activity (Mus musculus [2])	LD50 [3] [mg/kg]
COc1ccc(Cc2nnc(N/N=C3\C(=O)Nc4ccccc43)n(N)c2=O)cc1	90.5	5.53	Non-toxic	Non-toxic	> 350
CC(=O)NN1C(=O)C(Cc2ccccc2)=NN2C1=NN(C(C)=O)C2(C)c1ccc(Cl)cc1 (racemic)	87.9	5.69	Non-toxic	Non-toxic	> 350
CC(=O)N1N=C2N(N=C(Cc3ccccc3)C(=O)N2N(C(C)=O)C(C)=O)C1c1ccccc1 (stereo unspecified)	20.6	24.2			
CC(=O)NN1C(=O)C(Cc2ccccc2)=NN2C1=NN(C(C)=O)C2(C)c1ccccc1 (stereo unspecified)	37.9	13.2			
CC(=O)N1C(=O)C2(c3ccccc31)N(C(C)=O)N=C1N(N(C(C)=O)C(C)=O)C(=O)C(Cc3ccccc3)=NN12 (stereo unspecified)	64.6	7.74			
COc1ccc(CC2=NN3C(=NN(C(C)=O)C34C(=O)N(C(C)=O)c3ccccc34)N(N(C(C)=O)C(C)=O)C2=O)cc1 (stereo unspecified)	81.5	61.4	Non-toxic	Non-toxic	> 350
Nn1c(N/N=C2\C(=O)Nc3ccccc32)nnc(Cc2ccccc2)c1=O	92.2	5.42	Non-toxic	Non-toxic	> 350
